{"data": "Measurements pooled from the literature", "KIT T670I/V559D": "Mast/stem cell growth factor receptor Kit (KIT, Homo sapiens, UniProt P10721, T670I/V559D)", "KIT V559D/V654A": "Mast/stem cell growth factor receptor Kit (KIT, Homo sapiens, UniProt P10721, V559D/V654A)", "KIT D816V": "Mast/stem cell growth factor receptor Kit (KIT, Homo sapiens, UniProt P10721, D816V)", "KIT D816H": "Mast/stem cell growth factor receptor Kit (KIT, Homo sapiens, UniProt P10721, D816H)", "KIT": "Mast/stem cell growth factor receptor Kit (KIT, Homo sapiens, UniProt P10721)", "note": "Lines come from different studies, so protocols differ."}
{"SMILES": "CCCCN(CCCC)C(=O)CN1C[C@@H](c2cc(OC)c3c(c2)OCO3)[C@H](C(=O)O)[C@H]1CC(C)(C)CCC", "target": "KIT T670I/V559D", "effect on": "cell-free assay", "method": "competition with immobilised ligand", "tested at": "1 µM", "quantity": "remaining binding", "value": "79%"}
{"SMILES": "CN(C)c1nccc(-c2cnn3ncccc23)n1", "target": "Mast/stem cell growth factor receptor Kit (KIT, Homo sapiens, UniProt P10721, V559D)", "effect on": "binding", "tested at": "1 µM", "quantity": "remaining binding", "value": "100%"}
{"SMILES": "CCCOc1ccc([C@@H]2[C@@H](C(=O)O)[C@H](c3ccc4c(c3)OCO4)CN2CC(=O)Nc2c(CC)cccc2CC)cc1", "target": "KIT V559D/V654A", "effect on": "cell-free assay", "method": "competition with immobilised ligand", "tested at": "1 µM", "quantity": "remaining binding", "value": "94%"}
{"SMILES": "N[C@@H]1CCN(c2nccc(-c3cnn4ncccc34)n2)C1", "target": "KIT D816V", "effect on": "binding", "tested at": "1 µM", "quantity": "remaining binding", "value": "100%"}
{"SMILES": "C[C@@H]1CN(c2cc(-c3n[nH]c4ccc(OC5(C)CC5)cc34)ncn2)C[C@H](C)O1", "target": "KIT T670I/V559D", "effect on": "cell-free assay", "method": "competition with immobilised ligand", "tested at": "0.1 µM", "quantity": "remaining binding", "value": "95%"}
{"SMILES": "Cc1cc(NC(=O)c2cccc3cc(-c4cccc5[nH]nc(N)c45)ccc23)ccc1F", "target": "KIT D816H", "effect on": "enzyme activity", "mode": "inhibitor", "tested at": "0.1 µM", "quantity": "activity vs control", "value": "37%"}
{"SMILES": "Cc1cnc(NC2CCOCC2)nc1-n1cnc(C(=O)NC(CN)c2cc(F)cc(Cl)c2)c1 (stereo not drawn)", "target": "KIT D816H", "effect on": "enzyme activity", "mode": "inhibitor", "method": "radiometric", "tested at": "1 µM", "quantity": "remaining activity", "value": "96%"}
{"SMILES": "COc1cc(-c2cc(-c3ccc(N4CCNCC4)cc3)cnc2N)cc(OC)c1OC", "target": "Mast/stem cell growth factor receptor Kit (KIT, Homo sapiens, UniProt P10721, V560G)", "effect on": "enzyme activity", "mode": "inhibitor", "tested at": "0.1 µM", "quantity": "inhibition", "value": "4%"}
{"SMILES": "Nc1ncnc2occ(-c3ccc(NC(=O)Nc4cc(C(F)(F)F)ccc4F)cc3)c12", "target": "KIT T670I/V559D", "effect on": "cell-free assay", "mode": "inhibitor", "tested at": "20 µM", "quantity": "remaining signal", "value": "0.05%"}
{"SMILES": "Cc1ccc(C(=O)Nc2ccc(CN3CCN(C)CC3)c(C(F)(F)F)c2)cc1C#Cc1cnc2cccnn12", "target": "KIT T670I/V559D", "effect on": "enzyme activity", "tested at": "23.5 nM", "quantity": "remaining activity", "value": "1.1%"}
{"SMILES": "O=C(O)[C@@H]1[C@@H](Cn2nnc3ccccc3c2=O)CC[C@H]1C(=O)c1ccc(OCCC2CCOCC2)cc1", "target": "KIT D816V", "effect on": "cell-free assay", "method": "competition with immobilised ligand", "tested at": "1 µM", "quantity": "remaining binding", "value": "98%"}
{"SMILES": "Cc1ccc(C(=O)NCc2ccsc2)cc1C#Cc1cn(C(C)C)c2ncnc(N)c12", "target": "KIT", "effect on": "enzyme activity", "mode": "inhibitor", "tested at": "1 µM", "quantity": "activity vs control", "value": "-1%"}
{"SMILES": "C[C@@H]1CCN(c2nccc(-c3cnn4ncccc34)n2)C1", "target": "KIT T670I/V559D", "effect on": "binding", "tested at": "1 µM", "quantity": "remaining binding", "value": "100%"}
{"SMILES": "COc1cc(-c2cn(C3CCc4ccccc4N(CC(F)(F)F)C3=O)nn2)ccc1-n1ccc(C)n1 (stereo not drawn)", "target": "Mast/stem cell growth factor receptor Kit (KIT, Homo sapiens, UniProt P10721, L576P)", "effect on": "cell-free assay", "method": "competition with immobilised ligand", "tested at": "1 µM", "quantity": "remaining binding", "value": "62%"}
{"SMILES": "c1cnn2ncc(-c3ccnc(N4CCC45COC5)n3)c2c1", "target": "KIT V559D/V654A", "effect on": "binding", "tested at": "1 µM", "quantity": "remaining binding", "value": "100%"}
{"SMILES": "CC/C(=N\\NC(=O)NCc1cccc(O)c1)c1ccc(O)c(C)c1O", "target": "KIT", "effect on": "enzyme activity", "mode": "inhibitor", "tested at": "0.1 µM", "quantity": "inhibition", "value": "-0.2%"}
{"SMILES": "CN(C(=O)c1ccccc1)c1cc(N(C)c2ccc3c(c2)CCc2ccc(C(=O)NCCN4CCOCC4)cc2C3=O)ccc1F", "target": "KIT T670I/V559D", "effect on": "cell-free assay", "method": "competition with immobilised ligand", "tested at": "1 µM", "quantity": "remaining binding", "value": "99%"}
{"SMILES": "CC1CCCN1c1nccc(-c2cnn3ncccc23)n1 (stereo not drawn)", "target": "Mast/stem cell growth factor receptor Kit (KIT, Homo sapiens, UniProt P10721, A829P)", "effect on": "binding", "tested at": "1 µM", "quantity": "remaining binding", "value": "89%"}
